For test [1], the system named is Rattus norvegicus. Put plainly: The in vivo effect of the compound (sc injection, 107 umol/kg) on DOPA accumulation in limbic and striatal regions of reserpine-pretreated rat brains. It counts as functional, Brain. In outline:
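Rats pretreated with reserpine 18 h before subcutaneous test compound, then given the decarboxylase inhibitor NSD 1015. L-DOPA accumulation measured in limbic and striatal brain tissue. The value is the maximum effect, taken at a dose where the dose-response curve had reached maximum, expressed as percent of controls.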

Test [2] has as its system Rattus norvegicus. Description: The in vivo effect of the compound (sc,227uM/kg) on DOPA accumulation in limbic and striatal regions of the rat brain without reserpine pretreatment. It counts as functional. Put shortly:
(§1)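 No reserpine pretreatment. Rats given test compound subcutaneously, then the decarboxylase inhibitor NSD 1015. L-DOPA accumulated in limbic and striatal brain tissue was measured. The value is the maximum effect, selected at a dose where the dose-response curve had reached maximum, expressed as percent of controls.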

For test [3], the target named is D(2) dopamine receptor (Rattus norvegicus) (UniProt P61169). Description: Effect on DOPA accumulation in limbic and striatal regions of reserpine-pretreated rat brains. The test is classed as functional, tissue-based. The settings on record: Brain.
Test [4] shares this target. Description: Effect on extracellular DA levels in the striatal region of rat brain. The test is classed as functional, tissue-based. Put shortly: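 Awake, freely moving rats; test compound injected subcutaneously, with dose varying by compound. Extracellular striatal DA measured by microdialysis, analysing perfusates collected from implanted probes. The value is the maximum DA level between 20 and 100 min after administration, expressed as percent of saline controls.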

In test [5] the test system is Rattus norvegicus. Put plainly: In vivo effect on DOPA accumulation in limbic and striatal regions of the rat brain without reserpine pretreatment. It counts as functional, Limbic system. Further details: unit not given beside the values.
Test [6] concerns Rattus norvegicus. Description: The in vivo effect of the compound (sc,3.7uM/kg) on DOPA accumulation in limbic and striatal regions of the rat brain without reserpine pretreatment. It counts as functional. In outline: as §1
In test [7] the test system is Rattus norvegicus. Description: The in vivo effect of the compound (sc injection, 50 umol/kg) on DOPA accumulation in limbic and striatal regions of reserpine-pretreated rat brains. The test is classed as functional, Brain.
In test [8] the test system is Rattus norvegicus. Description: The in vivo effect of the compound (sc injection, 227 umol/kg) on DOPA accumulation in limbic and striatal regions of reserpine-pretreated rat brains. It counts as functional, Brain.

D(2) dopamine receptor (Rattus norvegicus), sequence (P61169 whole entry): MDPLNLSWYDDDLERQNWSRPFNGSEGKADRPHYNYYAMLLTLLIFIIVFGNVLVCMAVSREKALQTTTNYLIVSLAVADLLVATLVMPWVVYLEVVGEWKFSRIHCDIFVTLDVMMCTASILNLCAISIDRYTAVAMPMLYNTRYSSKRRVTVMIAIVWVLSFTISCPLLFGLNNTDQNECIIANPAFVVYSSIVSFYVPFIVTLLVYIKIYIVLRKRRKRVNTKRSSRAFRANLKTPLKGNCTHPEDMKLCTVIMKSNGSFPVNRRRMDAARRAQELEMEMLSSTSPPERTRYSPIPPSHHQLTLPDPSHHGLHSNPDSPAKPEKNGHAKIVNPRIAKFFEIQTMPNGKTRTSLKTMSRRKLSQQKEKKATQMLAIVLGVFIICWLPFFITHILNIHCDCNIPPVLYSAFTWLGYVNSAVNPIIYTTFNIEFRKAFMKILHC

As for `CN1CCC[C@@H](c2cccc(O)c2)C1`, the DOPA accumulation in the test on Rattus norvegicus [1] was 20; in the test with Rattus norvegicus [2] it was 51.

In the case of `CCCN1CCC[C@@H](c2cccc(C#N)c2)C1`, in test [3], the DOPA accumulation is 105. For the same compound, the Activity in test [4] was 411.

Regarding `Oc1cccc([C@@H]2CCCNC2)c1`, the DOPA accumulation in the test with Rattus norvegicus [2] stood at 44.

Regarding `CCCc1cccc([C@@H]2CCCN(CCC)C2)c1`, the DOPA accumulation was 190 in the test on Rattus norvegicus [5] and 62 in test [3].

For the compound `CCCCN1CCC[C@@H](c2cccc(O)c2)C1`, the DOPA accumulation in the test with Rattus norvegicus [6] came to 86; with Rattus norvegicus [1], 22.

Consider `Oc1cccc([C@@H]2CCCN(CCc3ccccc3)C2)c1`, for which the DOPA accumulation in the test with Rattus norvegicus [6] is 37; with Rattus norvegicus [1], 22.

On to `C=CCN1CCC[C@@H](c2ccccc2)C1`, for which, in test [4], the Activity is 364.

On to `CCCN1CCC[C@@H](c2cccc(OC)c2)C1`, for which the DOPA accumulation in test [3] was 66.

With `C=CCN1CCC[C@@H](c2cccc(C#N)c2)C1`, in test [3], the DOPA accumulation was determined as 85. For the same compound, the Activity in test [4] worked out at 593.

With `CCCN1CCC[C@@H](c2cccc(SC)c2)C1`, the DOPA accumulation in the test with Rattus norvegicus [7] worked out at 92.

As to `CCCN1CCC[C@@H](c2cccc(OS(C)(=O)=O)c2)C1`, the DOPA accumulation with Rattus norvegicus [5] came to 249; in test [3] it was 92. This compound displayed an Activity in test [4] of 239.

Consider `CCCCN1CCC[C@@H](c2cccc(C#N)c2)C1`, for which, in the test on Rattus norvegicus [7], the DOPA accumulation amounted to 71.

Regarding `CCCCN1CCC[C@@H](c2cccc(OS(=O)(=O)C(F)(F)F)c2)C1`, in the test on Rattus norvegicus [5], the DOPA accumulation stood at 234.

Take `CCCN1CCC[C@@H](c2cccc(-c3ccsc3)c2)C1`: the Activity in test [4] came to 106.

With `CCN1CCC[C@@H](c2cccc(C#N)c2)C1`, the Activity in test [4] amounted to 223.

Take `CN1CCC[C@@H](c2cccc(OS(=O)(=O)C(F)(F)F)c2)C1`: the DOPA accumulation with Rattus norvegicus [5] was found to be 157.

`CCN1CCC[C@@H](c2cccc(OS(=O)(=O)C(F)(F)F)c2)C1`: in the test with Rattus norvegicus [5], the DOPA accumulation turned out to be 286. Also, the Activity in test [4] worked out at 143.

In the case of `CCCN1CCC[C@@H](c2cccc(C(C)=O)c2)C1`, the DOPA accumulation in test [3] amounted to 73. Further, the Activity in test [4] was found to be 196.

In the case of `CCCN1CCC[C@@H](c2cccc(S(C)(=O)=O)c2)C1`, in test [3], the DOPA accumulation was 95. In addition, in test [4], the Activity is 293.

Compound `CCC(C)N1CCC[C@@H](c2cccc(C#N)c2)C1` (some centres not stated) displayed an Activity in test [4] of 282.

As to `C#Cc1cccc([C@@H]2CCCN(CCC)C2)c1`, the Activity in test [4] is 270.

On to `CCCN1CCC[C@@H](c2cccc(C=O)c2)C1`, for which, in test [3], the DOPA accumulation was determined as 83.

Regarding `CCCN1CCC[C@@H](c2cccc(CC#N)c2)C1`, the DOPA accumulation in test [3] came out at 57.

As for `CCCN1CCC[C@@H](c2cccc(N)c2)C1`, the DOPA accumulation in test [3] is 91.

With `CCCN1CCC[C@@H](c2cccc(O)c2)C1` [PRECLAMOL], in the test with Rattus norvegicus [8], the DOPA accumulation was found to be 30. The Activity in test [4] was 400.

As for `CC(C)N1CCC[C@@H](c2cccc(O)c2)C1`, the DOPA accumulation with Rattus norvegicus [5] stood at 47; in test [3] it was 18. In test [4], the Activity turned out to be 56.

On to `CCCN1CCC[C@@H](c2cccc(Br)c2)C1`, for which, in test [3], the DOPA accumulation was determined as 101. The Activity in test [4] was determined as 372.

As to `CCCN1CCC[C@@H](c2ccccc2)C1`, the DOPA accumulation in the test with Rattus norvegicus [5] is listed as 140; with Rattus norvegicus [7], 65. The same compound gave an Activity in test [4] of 543.

Turning to `CCCN1CCC[C@@H](c2cccc(CO)c2)C1`, the DOPA accumulation in test [3] was found to be 50. This compound came in with an Activity in test [4] of 191.

Source of the values: ChEMBL document CHEMBL1128505, “On the quantitative structure-activity relationships of meta-substituted (S)-phenylpiperidines, a class of preferential dopamine D2 autoreceptor ligands: modeling of dopamine synthesis and release in vivo by means of partial least squares regression” (1995).
